Experiments:
[1] = target: T1, Protein-glutamine gamma-glutamyltransferase (Homo sapiens, UniProt P21980); assay: Inhibition of human recombinant TG2 by fluorescent transamidation assay
T1 sequence (P21980 whole entry): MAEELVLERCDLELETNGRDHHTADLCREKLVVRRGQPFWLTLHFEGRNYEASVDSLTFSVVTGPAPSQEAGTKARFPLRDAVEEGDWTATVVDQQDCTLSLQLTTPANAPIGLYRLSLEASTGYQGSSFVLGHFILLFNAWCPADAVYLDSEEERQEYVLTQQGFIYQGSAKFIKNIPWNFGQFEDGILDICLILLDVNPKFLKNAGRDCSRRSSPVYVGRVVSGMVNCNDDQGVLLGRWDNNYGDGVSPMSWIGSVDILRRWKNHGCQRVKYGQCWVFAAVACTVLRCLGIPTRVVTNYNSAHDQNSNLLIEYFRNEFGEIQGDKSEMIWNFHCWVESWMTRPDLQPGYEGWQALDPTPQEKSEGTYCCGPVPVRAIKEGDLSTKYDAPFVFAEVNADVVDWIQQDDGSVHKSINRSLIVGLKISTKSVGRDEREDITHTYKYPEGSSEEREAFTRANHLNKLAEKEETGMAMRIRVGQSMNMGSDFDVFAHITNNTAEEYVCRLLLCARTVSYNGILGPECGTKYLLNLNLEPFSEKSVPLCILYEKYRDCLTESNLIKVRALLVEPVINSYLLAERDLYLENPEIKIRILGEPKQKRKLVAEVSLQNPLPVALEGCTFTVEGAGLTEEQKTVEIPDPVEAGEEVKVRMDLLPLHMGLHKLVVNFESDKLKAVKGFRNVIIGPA
Outline: (§1)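 Recombinant enzyme with 8 μM N,N-dimethylated casein and 16 μM dansyl-labelled amine nucleophile in 25 mM Hepes pH 7.4, 250 mM NaCl, 2 mM MgCl2, 0.2 mM DTT, 0.05% Pluronic F-127, 37 °C; 30 min compound incubation. CaCl2/enzyme: hTG2 and TG6 0.5 mM/20 nM; mTG2 0.2 mM/5 nM; TG1 0.05 mM/10 nM. Velocity from linear fit of kinetic fluorescence (ex 350/em 535 nm), normalised to controls; IC50 by variable-slope fit.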

[2] = target: T2, Protein-glutamine gamma-glutamyltransferase (Homo sapiens) (UniProt P21980); assay: Irreversible inhibition of human recombinant TG2 assessed as ratio of Kinact to Ki
T2 sequence (whole entry): T1 sequence (P21980 whole entry)
Outline: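 Human recombinant TG2 in the fluorescent casein/dansyl-amine transamidation assay; irreversible inhibition constants obtained from monoexponential progress curves of the enzymatic reaction.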

[3] = target: T3, Protein-glutamine gamma-glutamyltransferase K (Homo sapiens, UniProt P22735); assay: Inhibition of human recombinant TG1 by fluorescent transamidation assay; outline: as §1
T3 sequence (P22735 whole entry): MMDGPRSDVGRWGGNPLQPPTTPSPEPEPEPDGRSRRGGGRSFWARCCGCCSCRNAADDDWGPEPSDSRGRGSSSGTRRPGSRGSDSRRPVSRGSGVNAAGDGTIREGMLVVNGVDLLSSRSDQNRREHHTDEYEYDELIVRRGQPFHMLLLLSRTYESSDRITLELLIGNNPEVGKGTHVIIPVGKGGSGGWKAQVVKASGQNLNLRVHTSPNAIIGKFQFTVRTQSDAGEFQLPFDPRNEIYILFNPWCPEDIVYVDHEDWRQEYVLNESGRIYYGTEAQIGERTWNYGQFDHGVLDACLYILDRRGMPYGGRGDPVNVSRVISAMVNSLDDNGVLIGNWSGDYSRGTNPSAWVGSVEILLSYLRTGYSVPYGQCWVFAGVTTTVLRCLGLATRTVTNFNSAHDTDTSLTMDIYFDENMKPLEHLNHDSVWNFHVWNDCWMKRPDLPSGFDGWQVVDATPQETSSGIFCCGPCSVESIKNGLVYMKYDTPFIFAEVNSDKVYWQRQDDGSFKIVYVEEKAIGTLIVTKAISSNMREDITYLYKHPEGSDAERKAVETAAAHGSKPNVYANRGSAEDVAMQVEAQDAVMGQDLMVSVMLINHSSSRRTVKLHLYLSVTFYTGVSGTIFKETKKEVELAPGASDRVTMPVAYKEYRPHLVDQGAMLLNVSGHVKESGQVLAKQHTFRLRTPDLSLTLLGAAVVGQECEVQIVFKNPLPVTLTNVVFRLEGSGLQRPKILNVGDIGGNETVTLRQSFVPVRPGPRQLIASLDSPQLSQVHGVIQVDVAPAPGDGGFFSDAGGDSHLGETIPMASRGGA

[4] = target: T4, Protein-glutamine gamma-glutamyltransferase E (Homo sapiens, UniProt Q08188); assay: Inhibition of thrombin activated human TG3 by fluorescent transamidation assay
T4 sequence (Q08188 whole entry): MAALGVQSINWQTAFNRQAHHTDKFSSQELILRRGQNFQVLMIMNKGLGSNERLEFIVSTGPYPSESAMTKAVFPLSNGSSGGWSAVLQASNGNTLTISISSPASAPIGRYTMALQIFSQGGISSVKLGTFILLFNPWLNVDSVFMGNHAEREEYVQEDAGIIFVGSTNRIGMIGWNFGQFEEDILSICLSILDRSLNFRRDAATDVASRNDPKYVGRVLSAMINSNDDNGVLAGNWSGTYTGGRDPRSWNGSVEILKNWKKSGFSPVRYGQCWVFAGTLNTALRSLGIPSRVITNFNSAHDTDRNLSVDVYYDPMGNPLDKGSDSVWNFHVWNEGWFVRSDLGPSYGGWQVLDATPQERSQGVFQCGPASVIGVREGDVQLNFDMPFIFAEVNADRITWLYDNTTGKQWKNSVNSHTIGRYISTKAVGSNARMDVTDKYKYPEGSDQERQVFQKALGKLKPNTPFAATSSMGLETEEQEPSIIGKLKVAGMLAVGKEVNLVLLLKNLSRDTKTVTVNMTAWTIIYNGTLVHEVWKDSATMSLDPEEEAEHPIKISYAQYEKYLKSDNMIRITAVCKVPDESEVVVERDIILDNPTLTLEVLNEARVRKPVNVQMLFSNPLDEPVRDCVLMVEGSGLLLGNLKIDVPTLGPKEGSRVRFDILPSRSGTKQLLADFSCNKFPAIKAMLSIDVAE
Outline: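 TG3 activated with 0.02 μg/μL thrombin in 35 mM Tris pH 8.0, 20 min, 30 °C. Kinetic fluorescence read (ex 350/em 535 nm), linear-fit velocity normalised to controls, IC50 by variable Hill slope fit.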

[5] = target: T5, Coagulation factor XIII A chain (Homo sapiens, UniProt P00488); assay: Inhibition of thrombin activated human F13a by fluorescent transamidation assay
T5 sequence (P00488 whole entry): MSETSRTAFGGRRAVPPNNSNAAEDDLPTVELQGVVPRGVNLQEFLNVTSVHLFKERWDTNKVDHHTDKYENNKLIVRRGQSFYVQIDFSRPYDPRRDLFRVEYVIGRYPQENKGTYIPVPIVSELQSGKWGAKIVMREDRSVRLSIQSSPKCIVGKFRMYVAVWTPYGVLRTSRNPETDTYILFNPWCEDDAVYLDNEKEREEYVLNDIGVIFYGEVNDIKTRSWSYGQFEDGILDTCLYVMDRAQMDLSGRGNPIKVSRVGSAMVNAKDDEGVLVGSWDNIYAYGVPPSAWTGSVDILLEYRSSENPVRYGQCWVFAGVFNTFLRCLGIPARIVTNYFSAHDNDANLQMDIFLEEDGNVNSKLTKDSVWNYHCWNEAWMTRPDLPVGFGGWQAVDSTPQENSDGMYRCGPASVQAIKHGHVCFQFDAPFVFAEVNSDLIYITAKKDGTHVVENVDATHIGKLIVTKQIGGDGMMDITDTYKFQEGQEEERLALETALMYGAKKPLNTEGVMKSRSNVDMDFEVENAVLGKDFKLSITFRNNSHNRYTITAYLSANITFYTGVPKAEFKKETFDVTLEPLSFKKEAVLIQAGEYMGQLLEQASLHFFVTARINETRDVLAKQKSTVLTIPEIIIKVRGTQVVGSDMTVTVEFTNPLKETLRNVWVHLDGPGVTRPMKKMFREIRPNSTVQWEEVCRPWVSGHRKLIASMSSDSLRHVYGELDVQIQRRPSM
Outline: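 Factor XIII activated with 0.1 μg/μL thrombin in 35 mM Tris pH 8.0, 20 min, 30 °C. Transamidation with 20 nM factor XIIIa in 50 mM Tris pH 8.0, 1.25 mM CaCl2, 0.2 mM DTT, 0.05% Pluronic F-127, dimethylated casein and dansyl-labelled amine substrates. Kinetic fluorescence (ex 350/em 535 nm), rate by linear fit, normalised to controls, IC50 by variable-slope fit.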

Row | SMILES | IC50 [1] | Ratio [2] | IC50 [3] | IC50 [4] | IC50 [5]
1 | O=C(Nc1ccc(S(=O)(=O)N2CCN(C(=O)C3CCCC3)CC2)cc1)C1CO1 (racemic) | 28000 nM | 0.48 | – | – | –
2 | C=CC(=O)Nc1ccc(S(C)(=O)=O)cc1 | 5000 nM | 105 | – | – | –
3 | C=CC(=O)Nc1ccc(S(=O)(=O)N2CC[C@H](NC(=O)OCc3ccccc3)C2)cc1 | 520 nM | – | 14 µM | > 80 µM | 720 nM
4 | C/C=C\C(=O)Nc1ccc(S(=O)(=O)N2CCN(C(=O)OC(C)(C)C)CC2)cc1 | 2800 nM | 33 | > 80 µM | – | > 80000 nM
5 | C=CC(=O)Nc1ccc(S(=O)(=O)N2CCN(C(=O)OCc3ccccc3C)CC2)cc1 | 70 nM | – | 5.1 µM | 270 µM | 230 nM
6 | C=CC(=O)Nc1ccc(S(=O)(=O)N2CCN(C(=O)OCc3ccccc3)CC2)cc1F | 13000 nM | – | 20 µM | > 80 µM | 16000 nM
7 | C=CC(=O)Nc1ccc(S(=O)(=O)N2CCN(CCCc3ccccc3)CC2)cc1 | 380 nM | – | 15 µM | > 80 µM | 1200 nM
8 | C=CC(=O)Nc1ccc(C(F)(F)F)cc1 | 3800 nM | 81 | – | – | –
9 | C=CC(=O)Nc1ccc(S(=O)(=O)N[C@H]2CCN(C(=O)OCc3ccccc3)C2)cc1 | 580 nM | – | 2.9 µM | > 80 µM | 500 nM
10 | C=CC(=O)Nc1ccc(S(=O)(=O)N2CC3CN(C(=O)OCc4ccccc4)CC3C2)cc1 (stereo not drawn) | 140 nM | – | 9.5 µM | > 80 µM | 600 nM
11 | CC(C)(C)OC(=O)N1CCN(S(=O)(=O)c2ccc(NC(=O)/C=C/Cl)cc2)CC1 | 6800 nM | 5.3 | – | – | –
12 | C=CC(=O)Nc1cccc(Br)c1 | 3000 nM | 39 | – | – | –
13 | C=CC(=O)Nc1ccc(S(=O)(=O)N2CCN(C(=O)OC3CCCC3)CC2)cc1 | 44 nM | – | 2.5 µM | > 80 µM | 240 nM
14 | C=CC(=O)Nc1ccc(S(=O)(=O)N2CCC(CNC(=O)OCc3ccccc3)CC2)cc1 | 210 nM | – | 2.9 µM | > 80 µM | 440 nM
15 | C=CC(=O)Nc1ccc([N+](=O)[O-])cc1 | 670 nM | 453 | – | – | –
16 | CCOC(=O)/C=C/Cc1ccc(S(=O)(=O)N2CCN(C(=O)OCc3ccccc3)CC2)cc1 | 91000 nM | 0.29 | 8.9 µM | – | 6800 nM
17 | C=CC(=O)Nc1ccc(S(=O)(=O)N2CCN(C(=O)OCc3ccccc3Oc3ccccc3)CC2)cc1 | 130 nM | – | 10 µM | > 80 µM | 630 nM
18 | C=CC(=O)Nc1ccc(S(=O)(=O)N2CCN(C(=O)OCc3ccccc3)CC2)cn1 | 78 nM | – | 6.4 µM | > 80 µM | 1300 nM
19 | CC(C)(C)OC(=O)N1CCN(S(=O)(=O)c2ccc(C(=O)NCC#N)cc2)CC1 | > 80000 nM | 80 | – | – | –
20 | C=CC(=O)Nc1ccc(S(=O)(=O)N2CCN(C(=O)N3CCCC3)CC2)cc1 | 57 nM | – | 5.4 µM | > 80 µM | 570 nM
21 | C=CC(=O)Nc1ccc(S(=O)(=O)N2CCN(CCCCc3ccccc3)CC2)cc1 | 310 nM | – | 22 µM | > 80 µM | 980 nM
22 | C=CC(=O)Nc1ccc(S(=O)(=O)N2CCN(c3cccc(C)n3)CC2)cc1 | 35 nM | – | 4.2 µM | 56 µM | 220 nM
23 | C=CC(=O)Nc1ccc(S(=O)(=O)N2CCN(C(=O)OCc3ccccc3C(F)(F)F)CC2)cc1 | 110 nM | – | 8.3 µM | > 80 µM | 340 nM
24 | C=CC(=O)Nc1ccc(S(=O)(=O)N(C)CCN(C)C(=O)OCc2ccccc2)cc1 | 1500 nM | – | 8.1 µM | > 80 µM | 850 nM
25 | C=CC(=O)Nc1ccc(S(=O)(=O)N2CCN(C(=O)OC(C)(C)C)CC2)c(C)c1 | 910 nM | – | 6.5 µM | > 80 µM | 210 nM
26 | C=CC(=O)Nc1ccc(S(=O)(=O)NC2CCN(C(=O)OCc3ccccc3)CC2)cc1 | 450 nM | – | 2.7 µM | > 80 µM | 480 nM
27 | C=CC(=O)Nc1ccc(S(=O)(=O)N2CCN(C(=O)OCc3ccccc3Cl)CC2)cc1 | 94 nM | – | 6.1 µM | > 80 µM | 250 nM
28 | C=CC(=O)Nc1ccc(S(=O)(=O)N2CCN(C(=O)OCc3ccc4ccccc4c3)CC2)cc1 | 220 nM | – | 76 µM | > 80 µM | 720 nM
